For orientation: IC50 means the concentration that gives 50% inhibition.

The nature of data set [1]: Binding affinity to haematin assessed as inhibition of beta-haematin formation after 5 to 6 hrs by pyridine-ferrichrome-based method. The method in brief:
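Detergent (NP-40) mediated β-haematin formation assay, run manually. Compounds came from 20, 2 and 0.4 mM DMSO stocks, tested at 0–1000 µM final. Haematin was 100 µM final in 0.5 M acetate buffer, pH 4.8. Incubation was 5–6 h at 37 °C. Read-out used the pyridine-ferrichrome method with UV–vis absorbance. IC₅₀ came from sigmoidal dose–response fits.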

Data set [2] has as its system Plasmodium berghei. The experiment in a line: Antimalarial activity against Plasmodium berghei infected in Swiss mouse assessed as reduction in parasitemia at 50 mg/kg, ip qd administered for 4 days measured on day 4 post last dose by FACS analysis relative to control. It is filed as functional. Set-up: scale not given: the % may be the effect or the level left. The following applies: route intraperitoneal. The method in brief:
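Plasmodium berghei-infected mice, standard '4 Day Test'. Parasitaemia measured by FACS. Activity is the difference between mean percent parasitaemia of control (n = 5 mice) and treated groups, expressed as a percentage of control.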

Data set [3] concerns Plasmodium falciparum. The experiment in a line: Antimalarial activity against erythrocytic stage of chloroquine-sensitive Plasmodium falciparum NF54 after 48 hrs by [3H]-hypoxanthine incorporation assay. It counts as functional, organism-based. The method in brief:
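³H-hypoxanthine incorporation against P. falciparum NF54. DMSO stocks at 10 mg/mL were added to cultures in hypoxanthine-free RPMI 1640 with HEPES, NaHCO₃, neomycin and Albumax, using human A⁺ red cells at 2.5% haematocrit and 0.3% parasitaemia. Eleven 3-fold serial dilutions were tested. Incubation was under 4% CO₂/3% O₂/93% N₂. ³H-hypoxanthine was added after 48 h, followed by a further 24 h. Cells were harvested onto glass-fibre filters. IC₅₀ is the mean of two independent assays.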

Data set [4] relates to L6. The data set can be described thus: Cytotoxicity against rat L6 cells after 70 hrs by Alamar Blue assay. It is filed as functional, cell-based. The following applies: L6, 70 h. An outline of the steps:
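Rat skeletal myoblast L6 cells, 4000 per well, in RPMI 1640 with 1% L-glutamine and 10% fetal bovine serum. Eleven 3-fold serial drug dilutions were tested. Alamar Blue was added for a final 2 h. Fluorescence was read at excitation 536 nm and emission 588 nm. IC₅₀ is the mean of two independent assays.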
(Alamar Blue is a resazurin reagent that responds to reducing activity.)

Data set [5] can be described thus: Resistance index, ratio of IC50 for chloroquine/pyrimethamine-resistant Plasmodium falciparum K1 to IC50 for erythrocytic stage of chloroquine-sensitive Plasmodium falciparum NF54. It is filed as functional. The method in brief: (§1)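 Chloroquine/pyrimethamine-resistant K1 and drug-susceptible NF54 P. falciparum were grown in hypoxanthine-free RPMI 1640 with HEPES, NaHCO₃, neomycin and Albumax, in human A⁺ erythrocytes at 2.5% haematocrit and 0.3% parasitaemia. DMSO stocks were 10 mg/mL, tested in eleven 3-fold dilutions under 4% CO₂/3% O₂/93% N₂. ³H-hypoxanthine was added at 48 h, then 24 h more before filter harvest. IC₅₀ is the mean of two assays; RI = K1/NF54 IC₅₀.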

Data set [6] has as its system Plasmodium falciparum. The experiment in a line: Antimalarial activity against erythrocytic stage of chloroquine/pyrimethamine-resistant Plasmodium falciparum K1 after 48 hrs by [3H]-hypoxanthine incorporation assay. It is filed as functional, organism-based. An outline of the steps:
as §1

In data set [7] the test system is Plasmodium berghei. The data set can be described thus: Antimalarial activity against Plasmodium berghei infected in Swiss mouse assessed as survival at 50 mg/kg, ip qd administered for 4 days measured on day 4 post last dose. It is filed as functional. The following applies: route intraperitoneal.
Data set [8] can be described thus: Selectivity index, ratio of IC50 for rat L6 cells to IC50 for erythrocytic stage of chloroquine-sensitive Plasmodium falciparum NF54. It counts as toxicity, cell-based. The following applies: read-out: Ratio IC50. The method in brief:
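Selectivity index is the L6 cytotoxicity IC₅₀ divided by the NF54 antiplasmodial IC₅₀. Each IC₅₀ is the mean of two independent assays.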

Data set [9] in a line: Selectivity index, ratio of IC50 for rat L6 cells to IC50 for chloroquine/pyrimethamine-resistant Plasmodium falciparum K1. It counts as toxicity, cell-based. The following applies: read-out: Ratio IC50.

SMILES strings stand for the structures.

For `CC(C)(CNC(=O)Nc1ccccc1)CNc1nc2ccc(Cl)cc2c2[nH]c3ccccc3c12`, the IC50 in [1] stood at 11700 nM; in data set [3] it was 10.6 nM; in [4], 4000 nM; in data set [6], 16.9 nM. Moreover, in [2], the Activity is reported as 38%. For the same molecule, in data set [5], the Ratio IC50 turned out to be 1.6. In addition, the Survival in [7] came to 4 days. In addition, the selectivity ratio in data set [8] was 378; in data set [9] it was 236.
On to `NCCCNc1nc2ccccc2c2[nH]c3ccccc3c12`, for which the half-inhibitory concentration (IC50) in data set [1] is 116000 nM; in [3], 13.7 nM; in data set [4] it was 627 nM; in data set [6], 82.7 nM. The Ratio IC50 in data set [5] was 6. The selectivity ratio in data set [8] stood at 45.8; in [9] it was 7.6.
With `CC(CNC(=O)Nc1ccccc1)CNc1nc2ccc(Cl)cc2c2[nH]c3ccccc3c12` (stereo not given), the IC50 in data set [1] is 14600 nM; in [3], 10.9 nM; in data set [4], 4110 nM; in data set [6], 17.5 nM. The Ratio IC50 in data set [5] was 1.6. The selectivity ratio in [8] was 377; in [9], 235.
With `O=C(NCCCNc1nc2ccc(F)cc2c2[nH]c3ccccc3c12)Nc1ccccc1`, the half-inhibitory concentration (IC50) was determined as 22700 nM in data set [1], 25.7 nM in data set [3], 1500 nM in [4] and 49.2 nM in data set [6]. The Ratio IC50 in data set [5] amounted to 1.9. Further, the selectivity ratio in data set [8] was determined as 58.5; in data set [9] it was 30.6.
For the molecule `O=C(NCCCNc1nc2ccc(Cl)cc2c2[nH]c3ccccc3c12)Nc1ccccc1`, the half-maximal inhibitory concentration (IC50) stood at 14400 nM in data set [1], 27 nM in [3], 2570 nM in data set [4] and 50 nM in [6]. The Ratio IC50 in data set [5] came to 1.9. Moreover, the selectivity ratio was 95.1 in [8] and 51.4 in data set [9].
For `S=C(NCCCNc1nc2ccccc2c2[nH]c3ccccc3c12)Nc1ccccc1`, the concentration for half-maximal inhibition (IC50) worked out at 18500 nM in [1], 23.5 nM in data set [3], 249 nM in data set [4] and 49.3 nM in data set [6]. For the same molecule, in [5], the Ratio IC50 was 2.1. The results for the selectivity ratio in data set [8] and in data set [9] were 10.6 and 5.1, respectively.
On to `NCCCCCNc1nc2ccccc2c2[nH]c3ccccc3c12`, for which the IC50 in data set [1] came out at 81000 nM; in [3] it was 12.6 nM; in data set [4], 816 nM; in [6], 25.1 nM. Moreover, the Ratio IC50 in data set [5] amounted to 2. Further, the selectivity ratio is 64.8 in [8] and 32.5 in data set [9].
Consider `O=C(NCCCNc1nc2ccc(Br)cc2c2[nH]c3ccccc3c12)Nc1ccccc1`, for which the half-inhibitory concentration (IC50) was found to be 13900 nM in data set [1], 22.5 nM in data set [3], 1280 nM in data set [4] and 36.9 nM in data set [6]. The Ratio IC50 in [5] was found to be 1.6. In addition, the selectivity ratio in data set [8] came out at 56.9; in [9], 34.7.
On to `O=C(NCCCNc1nc2ccccc2c2[nH]c3ccccc3c12)Nc1ccccc1`, for which the IC50 in data set [1] was 23900 nM; in [3], 2.4 nM; in [4], 1150 nM; in data set [6] it was 53.7 nM. Besides, the Ratio IC50 in [5] was 22.4. Besides, the selectivity ratio in [8] is 480; in data set [9], 21.5.
For `CN(C)CCCNc1nc2ccccc2c2[nH]c3ccccc3c12`, the concentration for half-maximal inhibition (IC50) worked out at 83600 nM in data set [1], 9.4 nM in [3], 606 nM in data set [4] and 25.1 nM in data set [6]. For the same molecule, the Ratio IC50 in data set [5] was 2.66. The selectivity ratio was found to be 64.3 in [8] and 24.1 in data set [9].
As to `CC(C)(CN)CNc1nc2ccc(Cl)cc2c2[nH]c3ccccc3c12`, the 50% inhibitory concentration (IC50) in data set [1] was 20700 nM; in [3], 25.5 nM; in [4], 1840 nM; in data set [6], 51 nM. Moreover, in data set [5], the Ratio IC50 came out at 2. Further, the selectivity ratio in data set [8] was found to be 72.1; in data set [9] it was 36.1.
For `Cc1ccc2nc(NCCCNC(=O)Nc3ccccc3)c3c4ccccc4[nH]c3c2c1`, the IC50 stood at 17200 nM in [1], 23.6 nM in data set [3], 966 nM in data set [4] and 42.5 nM in [6]. Moreover, the Ratio IC50 in data set [5] is 1.8. Besides, the results for the selectivity ratio in [8] and in data set [9] were 40.9 and 22.7, respectively.
On to `O=S(=O)(NCCCNc1nc2ccccc2c2[nH]c3ccccc3c12)c1ccccc1`, for which the IC50 in data set [1] amounted to 24200 nM; in [3], 72 nM; in data set [4], 811 nM; in data set [6], 92.9 nM. Besides, the Ratio IC50 in [5] stood at 1.3. In addition, the selectivity ratio is 11.3 in [8] and 8.7 in data set [9].
Turning to `CC(CN)CNc1nc2ccc(Cl)cc2c2[nH]c3ccccc3c12` (stereo not given), the IC50 in [1] is 12700 nM; in [3], 29.5 nM; in [4] it was 1920 nM; in data set [6] it was 59 nM. For the same molecule, the Ratio IC50 in data set [5] worked out at 2. Further, the selectivity ratio in data set [8] turned out to be 65; in [9] it was 32.5.
On to `O=C(NCCCCCCNc1nc2ccccc2c2[nH]c3ccccc3c12)Nc1ccccc1`, for which the IC50 came to 16200 nM in data set [1], 22.1 nM in [3], 862 nM in data set [4] and 24.4 nM in data set [6]. Besides, in data set [5], the Ratio IC50 came out at 1.1. For the same molecule, the results for the selectivity ratio in data set [8] and in data set [9] were 39 and 35.3, respectively.
`COc1ccc2nc(NCCCNC(=O)Nc3ccccc3)c3c4ccccc4[nH]c3c2c1`: the half-maximal inhibitory concentration (IC50) in data set [1] amounted to 14800 nM; in data set [3], 17.1 nM; in [4], 1520 nM; in [6] it was 19.6 nM. For the same molecule, the Ratio IC50 in data set [5] came out at 1.1. The results for the selectivity ratio in data set [8] and in [9] were 88.8 and 77.4, respectively.
As for `NCCCCCCNc1nc2ccccc2c2[nH]c3ccccc3c12`, the IC50 in data set [1] stood at 49600 nM; in [3], 15 nM; in data set [4] it was 1180 nM; in data set [6], 90.2 nM. Further, the Ratio IC50 in data set [5] came to 6. Also, the selectivity ratio in data set [8] amounted to 78.8; in [9], 13.1.
For `NCCCNc1nc2ccc(Cl)cc2c2[nH]c3ccccc3c12`, the IC50 in [1] worked out at 12400 nM; in [3] it was 6.2 nM; in data set [4], 1120 nM; in [6] it was 67.7 nM. Further, in data set [5], the Ratio IC50 turned out to be 10.9. Further, the selectivity ratio in [8] came out at 181; in data set [9] it was 16.6.
Take `O=C(NCCCNc1nc2ccccc2c2[nH]c3ccccc3c12)c1cccs1`: the IC50 in [1] was found to be 24100 nM; in [3], 72.4 nM; in data set [4] it was 3500 nM; in data set [6], 84.9 nM. Also, the Ratio IC50 in data set [5] turned out to be 1.2. Further, the selectivity ratio in data set [8] was determined as 48.3; in data set [9], 41.2.

The values above are taken from ChEMBL document CHEMBL3259682, “Synthesis, β-haematin inhibition, and in vitro antimalarial testing of isocryptolepine analogues: SAR study of indolo[3,2-c]quinolines with various substituents at C2, C6, and N11” (Bioorg Med Chem, 2014).
